Assays:
Assay type in all cases: cell-based
[1] = molecular target: T1, Cellular tumor antigen p53 (Homo sapiens, UniProt P04637); assay: Activation of p53 in human NUGC4 cells assessed as change in PCNA mRNA level at 60 uM after 18 hrs by RT-PCR method relative to control; details: read-out: FC
[2] = molecular target: T1, Cellular tumor antigen p53; assay: Activation of p53 in human NUGC4 cells assessed as change in KAT2B mRNA level at 60 uM after 18 hrs by RT-PCR method relative to control; details: read-out: FC
Outline: (§1)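 p53 signaling qPCR array of 84 p53-pathway genes. Cells were treated in 6-well plates for 18 h with 0.5% DMSO in compound and control samples. Total RNA was extracted and fold-changes were obtained by the ΔΔCt method against untreated control, with β2-microglobulin (B2M) as housekeeping gene. Two independent biological replicates per cell line.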

[3] = molecular target: T1, Cellular tumor antigen p53; assay: Activation of p53 in human NUGC4 cells assessed as change in TP53AIP1 mRNA level at 60 uM after 18 hrs by RT-PCR method relative to control; details: read-out: FC
[4] = tested on: Cellular tumor antigen p53 (Homo sapiens), P04637 [Y220C]; assay: Activation of p53 Y220C mutant in human NUGC3 cells assessed as change in NF1 mRNA level at 60 uM after 18 hrs by RT-PCR method relative to control
Outline: (§2)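 p53 signalling qPCR array covering 84 p53 pathway genes. Cells were exposed for 18 h, and compound and control wells both held 0.5% DMSO. Total RNA was extracted and purified. Fold-changes were calculated by the ΔΔCt method against the untreated sample, with β2-microglobulin (B2M) as the housekeeping gene. Each cell line was run in two independent biological replicates.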

[5] = molecular target: T1, Cellular tumor antigen p53; assay: Activation of p53 in human NUGC4 cells assessed as change in PRC1 mRNA level at 60 uM after 18 hrs by RT-PCR method relative to control; details: read-out: FC
[6] = molecular target: T1, Cellular tumor antigen p53; assay: Activation of p53 in human NUGC4 cells assessed as change in CRADD mRNA level at 60 uM after 18 hrs by RT-PCR method relative to control; details: read-out: FC; outline: as §1
[7] = molecular target: T1, Cellular tumor antigen p53; assay: Activation of p53 in human NUGC4 cells assessed as change in CCNG1 mRNA level at 60 uM after 18 hrs by RT-PCR method relative to control; details: read-out: FC; outline: as §1
[8] = tested on: Cellular tumor antigen p53 (Homo sapiens), P04637 [Y220C]; assay: Activation of p53 Y220C mutant in human NUGC3 cells assessed as change in TP53 mRNA level at 60 uM after 18 hrs by RT-PCR method relative to control; outline: as §2
[9] = tested on: Cellular tumor antigen p53 (Homo sapiens), P04637 [Y220C]; assay: Activation of p53 Y220C mutant in human NUGC3 cells assessed as change in PTEN mRNA level at 60 uM after 18 hrs by RT-PCR method relative to control; outline: as §2
[10] = molecular target: T1, Cellular tumor antigen p53; assay: Activation of p53 in human NUGC4 cells assessed as change in HK2 mRNA level at 60 uM after 18 hrs by RT-PCR method relative to control; details: read-out: FC; outline: as §1
[11] = tested on: Cellular tumor antigen p53 (Homo sapiens), P04637 [Y220C]; assay: Activation of p53 Y220C mutant in human NUGC3 cells assessed as change in FASLG mRNA level at 60 uM after 18 hrs by RT-PCR method relative to control
Outline: (§3)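 p53 signalling qPCR array covering 84 genes. Cells were exposed for 18 h, with 0.5% DMSO in both compound and control samples. Total RNA was extracted and purified. Fold-changes were calculated by ΔΔCt using β2-microglobulin (B2M) as the housekeeping gene. Two independent biological replicates were run per cell line.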

[12] = tested on: Cellular tumor antigen p53 (Homo sapiens), P04637 [Y220C]; assay: Activation of p53 Y220C mutant in human NUGC3 cells assessed as change in XRCC5 mRNA level at 60 uM after 18 hrs by RT-PCR method relative to control; outline: as §2
[13] = molecular target: T1, Cellular tumor antigen p53; assay: Activation of p53 in human NUGC4 cells assessed as change in RELA mRNA level at 60 uM after 18 hrs by RT-PCR method relative to control; details: read-out: FC
[14] = tested on: Cellular tumor antigen p53 (Homo sapiens), P04637 [Y220C]; assay: Activation of p53 Y220C mutant in human NUGC3 cells assessed as change in TNFRSF10D mRNA level at 60 uM after 18 hrs by RT-PCR method relative to control; outline: as §2
[15] = molecular target: T1, Cellular tumor antigen p53; assay: Activation of p53 in human NUGC4 cells assessed as change in CDC25C mRNA level at 60 uM after 18 hrs by RT-PCR method relative to control; details: read-out: FC; outline: as §1
[16] = molecular target: T1, Cellular tumor antigen p53; assay: Activation of p53 in human NUGC4 cells assessed as change in STAT1 mRNA level at 60 uM after 18 hrs by RT-PCR method relative to control; details: read-out: FC
[17] = tested on: Cellular tumor antigen p53 (Homo sapiens), P04637 [Y220C]; assay: Activation of p53 Y220C mutant in human NUGC3 cells assessed as change in CASP9 mRNA level at 60 uM after 18 hrs by RT-PCR method relative to control; outline: as §3
[18] = molecular target: T1, Cellular tumor antigen p53; assay: Activation of p53 in human NUGC4 cells assessed as change in E2F3 mRNA level at 60 uM after 18 hrs by RT-PCR method relative to control; details: read-out: FC; outline: as §1
[19] = molecular target: T1, Cellular tumor antigen p53; assay: Activation of p53 in human NUGC4 cells assessed as change in MDM2 mRNA level at 60 uM after 18 hrs by RT-PCR method relative to control; details: read-out: FC; outline: as §1
[20] = tested on: Cellular tumor antigen p53 (Homo sapiens), P04637 [Y220C]; assay: Activation of p53 Y220C mutant in human NUGC3 cells assessed as change in TRAF2 mRNA level at 60 uM after 18 hrs by RT-PCR method relative to control; outline: as §2
[21] = molecular target: T1, Cellular tumor antigen p53; assay: Activation of p53 in human NUGC4 cells assessed as change in TNFRSF10B mRNA level at 60 uM after 18 hrs by RT-PCR method relative to control; details: read-out: FC
[22] = tested on: Cellular tumor antigen p53 (Homo sapiens), P04637 [Y220C]; assay: Activation of p53 Y220C mutant in human NUGC3 cells assessed as change in PTTG1 mRNA level at 60 uM after 18 hrs by RT-PCR method relative to control; outline: as §2
[23] = molecular target: T1, Cellular tumor antigen p53; assay: Activation of p53 in human NUGC4 cells assessed as change in TNFRSF10D mRNA level at 60 uM after 18 hrs by RT-PCR method relative to control; details: read-out: FC
[24] = molecular target: T1, Cellular tumor antigen p53; assay: Activation of p53 in human NUGC4 cells assessed as change in BRCA2 mRNA level at 60 uM after 18 hrs by RT-PCR method relative to control; details: read-out: FC; outline: as §1
[25] = tested on: Cellular tumor antigen p53 (Homo sapiens), P04637 [Y220C]; assay: Activation of p53 Y220C mutant in human NUGC3 cells assessed as change in GADD45A mRNA level at 60 uM after 18 hrs by RT-PCR method relative to control; outline: as §3
[26] = tested on: Cellular tumor antigen p53 (Homo sapiens), P04637 [Y220C]; assay: Activation of p53 Y220C mutant in human NUGC3 cells assessed as change in CCNB1 mRNA level at 60 uM after 18 hrs by RT-PCR method relative to control; outline: as §3
[27] = tested on: Cellular tumor antigen p53 (Homo sapiens), P04637 [Y220C]; assay: Activation of p53 Y220C mutant in human NUGC3 cells assessed as change in PIDD1 mRNA level at 60 uM after 18 hrs by RT-PCR method relative to control; outline: as §2
[28] = molecular target: T1, Cellular tumor antigen p53; assay: Activation of p53 in human NUGC4 cells assessed as change in CASP2 mRNA level at 60 uM after 18 hrs by RT-PCR method relative to control; details: read-out: FC; outline: as §1
[29] = molecular target: T1, Cellular tumor antigen p53; assay: Activation of p53 in human NUGC4 cells assessed as change in HDAC1 mRNA level at 60 uM after 18 hrs by RT-PCR method relative to control; details: read-out: FC; outline: as §1

- fold induction at 60 µM [1]: 0.6
- fold induction at 60 µM [2]: 1
- fold induction at 60 µM [3]: 1
- fold change (FC) [4]: 1.4
- fold induction at 60 µM [5]: 0.8
- fold induction at 60 µM [6]: 0.8
- fold induction at 60 µM [7]: 1
- fold change (FC) [8]: 0.7
- fold change (FC) [9]: 1.1
- fold induction at 60 µM [10]: 0.8
- fold change (FC) [11]: 1.1
- fold change (FC) [12]: 1.4
- fold induction at 60 µM [13]: 0.8
- fold change (FC) [14]: 1
- fold induction at 60 µM [15]: 0.9
- fold induction at 60 µM [16]: 0.9
- fold change (FC) [17]: 1
- fold induction at 60 µM [18]: 0.7
- fold induction at 60 µM [19]: 0.8
- fold change (FC) [20]: 1.4
- fold induction at 60 µM [21]: 1.2
- fold change (FC) [22]: 1.5
- fold induction at 60 µM [23]: 1
- fold induction at 60 µM [24]: 0.6
- fold change (FC) [25]: 2.2
- fold change (FC) [26]: 1.1
- fold change (FC) [27]: 1.2
- fold induction at 60 µM [28]: 0.7
- fold induction at 60 µM [29]: 0.8
Structure (SMILES): CCNC(=O)c1c(O)c(I)c(-n2cccc2)c2sc(N(CC)CC)nc12

Reference: ChEMBL document CHEMBL4152234, “Aminobenzothiazole derivatives stabilize the thermolabile p53 cancer mutant Y220C and show anticancer activity in p53-Y220C cell lines” (Eur J Med Chem, 2018)
